According to ChEMBL document CHEMBL1177751, “Antifungal and cytotoxic activity of withanolides from Acnistus arborescens” (J Nat Prod, 2010):

Columns and labels:
[1] = Cytotoxicity against imatinib and dasatinib-resistant mouse DA1-3b/M2 cells after 72 hrs by MTT assay; type: functional, cell-based
Procedure, shortened: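 Cells seeded at 10^4/well and exposed to compound or DMSO vehicle for 72 h. MTT added for the final 4 h, absorbance read at 490 nm; triplicate, camptothecin as positive control. K562R, DA1-3b/M2 and bone marrow cells (three healthy donors) grown in RPMI 1640 + 1% glutamine, 1% penicillin/streptomycin, 10% FCS. EML-C1 cultured per ATCC instructions.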

Pneumocystis carinii = assay: Antifungal activity against Pneumocystis carinii after 4 days by RAL-555 staining based microscopy; type: functional, organism-based; conditions: 96 h
Procedure, shortened: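 Pneumocystis carinii came from the lungs of athymic Lou nu/nu rats that were dexamethasone-immunosuppressed and infected. Broth microdilution in DMEM + 10% FCS, 1.0 × 10^6 organisms/mL, final drug 1.1 × 10^-5 to 212.3 µM diluted from DMSO stocks. Incubated 4 days at 37 °C, 5% CO2, with a drug-free control. Smears stained with RAL-555 and counted microscopically; triplicate. Hill (Emax sigmoid) model used.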

## CC[C@@]1(O)C(=O)OCc2c1cc1n(c2=O)Cc2cc3ccccc3nc2-1 [CAMPTOTHECIN]
[1]
  IC50: 30 nM

## N=C(N)c1ccc(OCCCCCOc2ccc(C(=N)N)cc2)cc1 [PENTAMIDINE]
Pneumocystis carinii
  IC50: 84 nM
